Compound activity: PubChem BioAssay, Johns Hopkins Ion Channel Center
KCNQ1 block = inhibitors of human KCNQ1 channel, primary screen, cell-based, thallium flux, high-throughput; Potassium voltage-gated channel subfamily KQT member 1 (Homo sapiens), P51787; CHO-K1 KCNQ1, FluxOR thallium flux fluorescence; active compounds read high; B-score at 10 µM; actives 1.3% (n = 310,000);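 active means compounds whose thallium flux B-score, printed positive for inhibition, exceeds three library SD while starting fluorescence stays within three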;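 further: channel opened by potassium depolarization with thallium stimulus after 20 min compound exposure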
Kir21 block = inhibitors of mouse Kir2.1 inward-rectifier potassium channel; HEK293-Kir2.1, FluxOR thallium flux fluorescence; active compounds read low; actives 0.85% (n = 310,000); Inward rectifier potassium channel 2 (Mus musculus), P35561; B-score at 10 µM; AID 1672, 2009;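 active means fluorescence ratio B-score at or below minus 3 SD of library scores, with starting-brightness B-score within 2 SD, cut at about -4.2 in these data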;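 further: channel flux triggered by added potassium and thallium sulfate stimulus; B-score of peak minus minimum fluorescence over baseline after thallium stimulus; more negative B-score means stronger Kir2.1 block with less thallium influx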
Target sequence (P35561 whole entry, looked up): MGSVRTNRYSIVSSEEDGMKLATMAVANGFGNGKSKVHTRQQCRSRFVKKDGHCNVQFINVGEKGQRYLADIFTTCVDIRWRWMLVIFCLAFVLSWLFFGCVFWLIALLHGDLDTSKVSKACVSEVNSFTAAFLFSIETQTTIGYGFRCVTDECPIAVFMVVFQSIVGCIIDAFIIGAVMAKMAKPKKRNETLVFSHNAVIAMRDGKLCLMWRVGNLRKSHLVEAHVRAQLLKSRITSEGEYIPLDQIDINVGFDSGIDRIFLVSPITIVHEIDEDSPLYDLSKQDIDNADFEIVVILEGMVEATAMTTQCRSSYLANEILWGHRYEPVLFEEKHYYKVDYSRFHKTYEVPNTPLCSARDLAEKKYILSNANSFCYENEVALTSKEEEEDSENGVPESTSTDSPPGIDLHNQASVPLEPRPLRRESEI
KCNQ1 act = potentiators or activators of KCNQ1 channel, primary screen, cell-based, thallium flux, high-throughput. CHO-K1 KCNQ1, thallium flux FluxOR fluorescence; active compounds read high. B-score at 10 µM. Potassium voltage-gated channel subfamily KQT member 1 (Homo sapiens), P51787. actives 0.35% (n = 310,000);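 active means fluorescence ratio B-score, a plate-corrected score, at least three library SD, with initial intensity B-score within 5 SD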
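assay system = KCNQ1-transfected CHO-K1 cells | medium = assay buffer with matched DMSO | probe or stimulus = depolarizing K+/Tl+ stimulus, K2SO4 and Tl2SO4 each 12.5 mM in 5x stock | dosing = single dose | incubation = dye 90 min, compound 20 min, room temperature | detection = kinetic FluxOR fluorescence, 10 s baseline plus 110 s post-stimulus | evaluation = ratio B score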
KCNK3 block = human KCNK3 channel inhibitors, primary screen, CHO cells, FluxOR thallium flux, B-score; Potassium channel subfamily K member 3 (Homo sapiens), O14649; FluxOR fluorescence; active compounds read low; B-score at 10 µM; actives 0.84% (n = 340,000); AID 602410, 2012;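 active means B-score under library mean minus 4 SD, starting fluorescence ratio at most library mean plus 5 SD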;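 further: more negative B-score means stronger inhibition of thallium flux through KCNK3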
KCNK9 inh = KCNK9 potassium channel inhibitors, primary screen, HEK293 cells, thallium flux; Potassium channel subfamily K member 9 (Homo sapiens), Q9NPC2; actives 1.2% (n = 310,000); B-score at 10 µM; FluxOR thallium flux fluorescence; active compounds read low;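 active means ratio B-score over 3 SD below the library mean, with starting fluorescence within 5 SD of its mean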;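 further: negative B-score means less thallium flux so channel inhibition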
hERG protect = hERG rescue from dofetilide block, primary screen, cell-based, CHO-hERG, FluxOR thallium flux, dofetilide IC70. Voltage-gated inwardly rectifying potassium channel KCNH2 (Homo sapiens), Q12809. dofetilide IC70 present. activation (rescue from dofetilide block), less the hit threshold, % at 10 µM. actives 0.51% (n = 310,000). AID 1511, 2009;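 active means activation above the mean of controls blocked by dofetilide plus 5 SD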;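 further: thallium influx through hERG after potassium depolarization seen as dye fluorescence rise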
KCNK9 block conf = KCNK9 potassium channel inhibitors, confirmation, HEK293 cells, thallium flux, duplicate | FluxOR thallium flux fluorescence | actives 43% (n = 4,900) | AID 492992, 2010 | shares compounds with KCNK9 inh | inhibition, % at 10 µM;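 active means thallium signal inhibited by more than 5 SD of the compound-free buffer control wells, on both duplicate plates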;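 further: 0% = assay buffer control wells without compound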
Kir21 sel = mouse Kir2.1 channel inhibition, confirmation, selectivity assay for KCNK9 modulator project, cell-based, HEK293, thallium flux. shares compounds with KCNK9 inh. Kir2.1 cells, FluxOR thallium flux fluorescence. inhibition, % at 10 µM. actives 4% (n = 4,900). AID 492993, 2010;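 active means thallium signal drop more than 5 SD beyond the mean of the no-compound control wells, seen in both duplicate plates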;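 further: signal is fluorescence rise after thallium addition divided by baseline fluorescence; plate controls were assay buffer only for no effect and full block by chlorpromazine control for full effect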
KCNK9 uninduced = thallium flux in non-induced HEK293 cells, confirmation, counter-screen for KCNK9 inhibitor project, cell-based, second counter screen, non-induced KCNK9-HEK293. inhibition, % at 10 µM. FluxOR thallium flux. shares compounds with KCNK9 inh. actives 40% (n = 4,900);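 active means thallium signal drop beyond 5 SD of the untreated control mean, on both duplicate plates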;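 further: plate controls were buffer only IC0 wells for no effect and SID17386958 at its maximal inhibitory level for full effect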
* hit, by the source's call; i = inactive; / = no result given. Compounds with a hit are over-represented: about 3.8% of the library has one in this group of screens.

SMILES	KCNQ1 block	Kir21 block	KCNQ1 act	KCNK3 block	KCNK9 inh	hERG protect	KCNK9 block conf	Kir21 sel	KCNK9 uninduced
O=C(c1ccncc1)N1CCN(S(=O)(=O)c2ccc(F)cc2)CC1	i	2.73	i	i	i	-9.8	/	/	/
CCC(Sc1ccccn1)C(=O)Nc1cccc([N+](=O)[O-])c1 (stereo not given)	i	-1.5	i	i	-8.58*	-12.6	29.5%*	i	26.5%*
CCN(c1ccccc1)c1ncnc2c1cnn2-c1ccccc1	i	1.78	i	i	i	-22.9	i	i	i
COc1cc(C2c3cc4c(cc3OC(C)(N3CCCC3)C2C)OCO4)cc(OC)c1OC (stereo not given)	/	/	/	i	/	/	/	/	/
Cc1ccc(C(=O)N2CCCC(N3CCN(c4ccccc4F)CC3)C2)s1 (stereo not given)	i	-0.35	i	i	i	-9.1	i	i	i
CN1C(=O)OC(C)(C)C1=O	i	0.64	i	i	i	-4.8	/	/	/
Cc1ccc(CN(C(=O)C(F)(F)F)C(C(=O)NC2CCCCC2)c2ccco2)cc1 (stereo not given)	i	-0.23	i	i	i	-4.7	/	/	/
Cc1noc(NC(=O)c2ccccc2Cl)c1C#N	i	0.29	i	i	i	-2.0	/	/	/
C[C@H]1CN=C(N(C)C)N1CC1CCC(C(C)(C)C)CC1 (stereo not given in full)	/	/	/	i	/	/	/	/	/
CC(C(=O)Nc1ccc(C#N)cc1)N(C)Cc1cccs1 (stereo not given)	i	1.12	i	i	i	-9.1	/	/	/
Cc1ccc(C(=O)N/N=C2\SCC(=O)N2c2cc(C)ccc2C)cc1	i	0.83	i	i	i	-11.3	i	i	i
Cc1ccc(COC(=O)c2cccc(S(=O)(=O)N3CCCCCC3)c2)cc1	/	/	/	i	/	/	/	/	/
COC(=O)c1onc(-c2ccccc2)c1C(=O)OC	i	1.04	i	i	i	-6.7	/	/	/
O=C(c1ccccc1)c1ccc2cc(O)ccc2c1	i	2.55	i	i	i	-12.7	i	i	i
CC(Cc1cccs1)NC(=O)Nc1ccc(Cl)cc1 (stereo not given)	i	-0.1	i	i	i	-3.9	/	/	/
Cc1cc(C)c(-c2csc(NC(=O)COC(=O)c3ccc4c(c3)OCO4)n2)c(C)c1	i	-1.12	i	i	i	-2.7	i	i	i
COc1ccc(-c2csc(Nc3ncccc3C)n2)cc1	i	0.2	i	i	i	-9.2	i	i	i
O=C(Nc1c(C(=O)N2CCOCC2)cnn1-c1ccccc1Cl)c1ccco1	i	1.85	i	i	i	-11.7	/	/	/
C/C(=N/NS(=O)(=O)c1ccc(C(C)(C)C)cc1)c1ccc2c(c1)OCO2	i	0.85	i	i	i	-7.7	/	/	/
